Screens as filed in PubChem BioAssay.
The list is not random: actives were taken first. Their share in the collection is about 2.2%.
CHRM1 antagonist = blocks human M1 muscarinic receptor | P11229 | CHO-K1 hM1, Fluo-8 calcium fluorescence, ACh EC80 antagonist | inhibition, % at 3 µM | actives 1.3% (n = 360,000) | AID 588852;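 active = percent inhibition above its own plate's cutoff, namely the mean of that plate's compound wells plus 3 SD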;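 note: peak over basal fluorescence ratio during 140 s after agonist addition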
CHRM1 agonist = human M1 muscarinic receptor agonism | CHO-K1 hM1, Fluo-8 calcium fluorescence, agonist mode; 0% DMSO, 100% acetylcholine EC100 | AID 588814 | actives 0.33% (n = 360,000) | activation, % at 3 µM;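 active = activation above the run's mean compound activation plus 3 SD, cut at about 16% in these data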;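 note: peak over basal fluorescence ratio within a 140 s kinetic read after compound addition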
M5 ag = CHRM5 agonism in calcium assay. P08912. CHO-K1 hM5 cells, Fluo-8 calcium fluorescence; 0% DMSO wells, 100% maximal acetylcholine response. activation, % at 3 µM. actives 0.19% (n = 360,000);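 active = activation above the run's mean over test compounds plus 3 SD, cut at about 23% in these data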;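 note: signal is peak over basal fluorescence ratio across the kinetic read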
Target sequence (P08912 whole entry, looked up): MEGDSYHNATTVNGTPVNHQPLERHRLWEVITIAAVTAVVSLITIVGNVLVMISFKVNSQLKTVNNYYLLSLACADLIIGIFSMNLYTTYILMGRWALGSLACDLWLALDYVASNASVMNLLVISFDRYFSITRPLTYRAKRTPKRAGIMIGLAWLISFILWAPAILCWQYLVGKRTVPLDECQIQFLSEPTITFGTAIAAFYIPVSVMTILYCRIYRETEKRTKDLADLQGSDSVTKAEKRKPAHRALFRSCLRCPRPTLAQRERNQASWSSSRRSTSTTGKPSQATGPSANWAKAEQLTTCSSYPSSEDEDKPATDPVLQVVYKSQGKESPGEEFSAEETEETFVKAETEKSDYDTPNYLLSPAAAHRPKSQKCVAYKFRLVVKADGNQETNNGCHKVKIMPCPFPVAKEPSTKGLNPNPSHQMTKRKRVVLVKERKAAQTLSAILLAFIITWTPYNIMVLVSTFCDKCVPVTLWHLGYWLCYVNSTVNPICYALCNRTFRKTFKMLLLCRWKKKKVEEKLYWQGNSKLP
M5 antag = antagonists of human muscarinic M5 receptor (CHRM5). CHO-hM5 cells, Fluo-8 calcium fluorescence, ACh EC80. inhibition, % at 3 µM. actives 0.59% (n = 360,000). AID 624040;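 active = inhibition above a per-plate cutoff, the mean of that plate's test compounds plus 3 SD, cut at about 27% in these data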
M1 PAM = potentiates human M1 receptor response to acetylcholine | P11229 | CHO-K1 hM1, Fluo-8 calcium fluorescence, ACh EC20; 0% = ACh EC20, 100% = maximal ACh | activation, % at 3 µM | actives 0.088% (n = 360,000) | AID 588819; in the data active = activation above about 19%, passing the limit was not always enough
M5 PAM = CHRM5 positive allosteric modulation; activation, % at 3 µM; CHO-K1 hM5, Fluo-8 calcium, ACh EC20 PAM; 0% = ACh EC20, 100% = ACh EC100; AID 624038; actives 0.3% (n = 360,000);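 active = activation above the run cutoff, the mean activation of all test compounds plus 3 SD, cut at about 18% in these data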
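Replicates: One well per compound, no replicates | System: Human M5 receptor in CHO-K1 cells | Benchmarks: Low control EC20 acetylcholine (0%), high control EC100 acetylcholine (100%) | Probe or stimulus: Acetylcholine, EC20 level | Times: Fluo-8 loading 80 min at 37 °C plus 30 min room temperature | Signal: Intracellular calcium via Fluo-8 fluorescence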
Each line names hits and unclear results; the compound was inactive in the other large screens; ! = repeats disagree.

CNS(=O)(=O)c1cccc(C(=O)OCC(=O)c2c(N)n(C)c(=O)n(C)c2=O)c1	none
S=C(Nc1cccc2ccccc12)NN1CCCCCC1	CHRM1 antagonist 40.7
Cc1ccccc1C(=O)Nc1ccc2c(c1)nc(CCNC(=O)c1ccco1)n2C	none
COC(=O)C1=C(C)NC2=C(C(=O)C(C(=O)OC)C(c3ccc(OC)cc3)C2)C1c1ccccn1 (configuration not stated)	M5 PAM 37
Cc1[nH]c2ccccc2c1/C=N/NC(=O)CNC(=O)c1ccco1	none
N#CCOC(=O)C1CCN(S(=O)(=O)c2ccc3c(c2)OCCO3)CC1	none
CCn1c(SCC(=O)N2CCN(c3ccccc3F)CC2)nnc1-c1ccoc1C	none
COc1ccc(NC(=O)COC(=O)c2cc(S(=O)(=O)N3CCCC3)ccc2O)cc1	none
O=C(CCS(=O)(=O)Cc1ccccc1)Nc1ncc([N+](=O)[O-])s1	none
S=C(NCc1cccs1)Nc1cc(Cl)cc(Cl)c1	CHRM1 antagonist 43.1
Cc1cc(C)n(S(=O)(=O)c2ccccc2[N+](=O)[O-])n1	none
COc1ccccc1Oc1ccc2c(c1)C(=O)N(c1cccc3ncccc13)C2=O	M5 antag 39
Cc1ccc(S(=O)(=O)N(C)C)cc1NC(=O)COC(=O)CSc1ccccc1	none
O=C(c1ccc(Br)o1)N1CCN(c2ccc(F)cc2)CC1	none
COc1cc2cc(C(c3nnnn3C3CCCC3)N3CCCCCC3)c(=O)[nH]c2cc1OC (configuration not stated)	none
Cc1nc2ccccn2c1C(=O)NNS(=O)(=O)c1ccc(C(C)(C)C)cc1	M5 antag 28
COc1cccc(NC(=O)NNC(=O)C(C)Oc2ccc3ccccc3c2)c1 (configuration not stated)	none
O=c1cc(-c2ccc(O)cc2)oc2cc(O)cc(O)c12	none
Cc1cc([N+](=O)[O-])ccc1NCc1cccc2ccccc12	none
CS(=O)(=O)N1CCN(c2ccc(Cl)cc2[N+](=O)[O-])CC1	none
O=C1CCC/C(=N/NC(=O)c2sc3ccccc3c2Cl)C1	M5 ag 24.1
NC(=O)c1ccsc1NC(=O)CSc1ccccc1F	none
Cc1noc(C)c1S(=O)(=O)Nc1ccc(C(=O)N2CCN(c3ccc(Cl)cc3)CC2)cc1	CHRM1 antagonist 18
CCC1Oc2ccc(C)cc2N(CC(=O)N(Cc2ccc(C)o2)C2CC(C)(C)NC(C)(C)C2)C1=O (configuration not stated)	CHRM1 antagonist 29
O=C1C2C3C=CC(O3)C2C(=O)N1N=Cc1ccc2c(c1)OCO2 (configuration not stated)	none
COc1ccc(S(=O)(=O)N(C)Cc2ccc3c(c2)OCCO3)cc1	none
CC(C)(C)c1ccccc1OCCN1CCCC1	CHRM1 antagonist 43
Cc1cc2cc(CNC(=O)Nc3ccccc3)ccc2[nH]1	none
CC(C)(C)c1ccc(C(=O)CCC(=O)OCC(=O)NCCc2ccc(S(N)(=O)=O)cc2)cc1	CHRM1 antagonist 47
CN(C)C(=O)c1ccc(NC(=O)COC(=O)C2(c3ccccc3)CCCC2)cc1	none
CCCCc1nnc(NC(=O)c2oc3ccc(OC)cc3c2C)s1	M5 PAM 19
O=c1cc2c(nn1Cc1ccc(Cl)cc1)-c1ccccc1CC2	M5 PAM 30
O=C(CSc1nc(O)cc(=O)[nH]1)N1c2ccccc2CCc2ccccc21	none
CCOc1ccc(CN2CCCC(N3CCN(c4ccc(OC)cc4)CC3)C2)cc1 (configuration not stated)	CHRM1 antagonist 35
Cc1onc(-c2ccccc2)c1C(=O)NNC(=S)NC(=O)c1ccc2c(c1)OCO2	CHRM1 agonist 52
COc1ncnc2c1ncn2CCCN1CCN(c2ncccn2)CC1	none
O=C(CSc1nc2nn(-c3ccccc3)c(=O)c-2c2n1CCCCC2)Nc1ccccc1[N+](=O)[O-]	none
COc1ccc(C/C(C)=N/NC(=O)c2ccc(Cl)cc2)cc1	none
CN1CCCCCC1=Nc1ccccc1C#N	CHRM1 antagonist 26.6
COc1ccc(OC)c(C2C(C(=O)c3ccc(C)o3)=C(O)C(=O)N2CCCN2CCOCC2)c1 (configuration not stated)	M5 PAM 23
N#Cc1c(-c2ccccc2Cl)cc(C2CC2)nc1N	CHRM1 agonist 42, M5 ag 56
Cc1ccc(Nc2nnns2)cc1	none
CC(=O)c1ccc(NC(=O)c2ccc(S(=O)(=O)N3CCCC3)cc2)cc1	none
C#CCOCCOCCOCCNc1nc(N2CCN(C(=O)CCCCCCCCCCNC(=O)[C@@H](CCSC)n3cc(CCO)nn3)CC2)nc(N2CCN(C(=O)CCCCCCCCCCNC(=O)[C@@H]([C@H](C)O)n3cc(C)nn3)CC2)n1	M5 antag 27
c1ccc(COc2ccc(OCCCN3CCCC3)cc2)cc1	CHRM1 antagonist 46
C[C@H](NC(=O)c1ncn(C)c1C(=O)N[C@@H](C)c1ccccc1)c1ccccc1	none
O=C(O)c1cccc(Cn2cc(Br)cn2)c1	none
CCN=C(NCC)SC1CC(=O)N(c2ccccc2)C1=O (configuration not stated)	CHRM1 antagonist 25
Cc1ccc(NC(=O)C(C)OC(=O)CCC2CCCCC2)cc1 (configuration not stated)	none
COc1ccccc1NS(=O)(=O)c1cccc(C(=O)NCC(c2ccco2)N2CCCC2)c1 (configuration not stated)	none
COc1ccc(-c2cnc3c(NC(C)=O)cc(-c4cc(F)ccc4OC)cn23)cc1OC	CHRM1 agonist 17
COc1ccc(-c2cc(-c3ccccc3O)[nH]n2)cc1OC	CHRM1 antagonist 31
CC(OC(=O)c1ccc(Cl)nc1)C(=O)Nc1ccc(S(=O)(=O)N2CCCC2)cc1 (configuration not stated)	CHRM1 antagonist 36
